Laboratory results: ChEMBL document CHEMBL1154956, “Stereospecific synthesis of oximes and oxime ethers of 3-azabicycles: A SAR study towards antimicrobial agents” (2010)
Values after ≈ are worked out from the molar mass of the structure shown.

Legend:
Type in all cases: functional
Candida parapsilosis = test: Antifungal activity against Candida parapsilosis by NCCLS broth microdilution method
In short: (§1)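 MIC90 was taken as the lowest concentration that inhibited 90% of pathogen growth after incubation, reported in μg/mL. Broth dilution followed the NCCLS reference standards: M27-A for yeasts and the proposed standard for conidium-forming filamentous fungi. Fluconazole was the reference drug.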

Staphylococcus aureus = test: Antibacterial activity against Staphylococcus aureus by NCCLS broth microdilution method
Candida albicans = test: Antifungal activity against Candida albicans by NCCLS broth microdilution method; in short: as §1
Aspergillus niger = test: Antifungal activity against Aspergillus niger by NCCLS broth microdilution method; in short: as §1
Cryptococcus neoformans = test: Antifungal activity against Cryptococcus neoformans by NCCLS broth microdilution method; in short: as §1
Pseudomonas aeruginosa = test: Antibacterial activity against Pseudomonas aeruginosa by NCCLS broth microdilution method
Klebsiella pneumoniae = test: Antibacterial activity against Klebsiella pneumoniae by NCCLS broth microdilution method
Bacillus subtilis = test: Antibacterial activity against Bacillus subtilis by NCCLS broth microdilution method
[1] = Lodderomyces parapsilosis, read-out: MIC90
[2] = Staphylococcus aureus, read-out: MIC90
[3] = Candida albicans, read-out: MIC90
[4] = Aspergillus niger, read-out: MIC90
[5] = Cryptococcus neoformans, read-out: MIC90
[6] = Pseudomonas aeruginosa, read-out: MIC90
[7] = Klebsiella pneumoniae, read-out: MIC90
[8] = Bacillus subtilis, read-out: MIC90

Compound | MIC90 (Candida parapsilosis; [1]) | MIC90 (Staphylococcus aureus; [2]) | MIC90 (Candida albicans; [3]) | MIC90 (Aspergillus niger; [4]) | MIC90 (Cryptococcus neoformans; [5]) | MIC90 (Pseudomonas aeruginosa; [6]) | MIC90 (Klebsiella pneumoniae; [7]) | MIC90 (Bacillus subtilis; [8]) | MIC90 (Candida parapsilosis) | MIC90 (Staphylococcus aureus) | MIC90 (Candida albicans) | MIC90 (Aspergillus niger) | MIC90 (Cryptococcus neoformans) | MIC90 (Pseudomonas aeruginosa) | MIC90 (Klebsiella pneumoniae) | MIC90 (Bacillus subtilis)
COc1cccc(C2NC(c3cccc(OC)c3)C3(C)CCCC2/C3=N\O)c1 (stereo unspecified) | > 128 µg/mL | 128 µg/mL (≈ 336 µM) | > 128 µg/mL | > 128 µg/mL | 128 µg/mL (≈ 336 µM) | > 128 µg/mL | > 128 µg/mL | 128 µg/mL (≈ 336 µM) | – | – | – | – | – | – | – | –
CO/N=C1\C2CCCC1(C)C(c1ccc(OC)cc1)NC2c1ccc(OC)cc1 (stereo unspecified) | 128 µg/mL (≈ 324 µM) | 16 µg/mL (≈ 40.6 µM) | 64 µg/mL (≈ 162 µM) | 128 µg/mL (≈ 324 µM) | > 128 µg/mL | 128 µg/mL (≈ 324 µM) | 64 µg/mL (≈ 162 µM) | 64 µg/mL (≈ 162 µM) | – | – | – | – | – | – | – | –
CO/N=C1\C2CCCC1(C)C(c1cccc(Cl)c1)NC2c1cccc(Cl)c1 (stereo unspecified) | 32 µg/mL (≈ 79.3 µM) | 64 µg/mL (≈ 159 µM) | 32 µg/mL (≈ 79.3 µM) | 128 µg/mL (≈ 317 µM) | 64 µg/mL (≈ 159 µM) | 64 µg/mL (≈ 159 µM) | 32 µg/mL (≈ 79.3 µM) | 128 µg/mL (≈ 317 µM) | – | – | – | – | – | – | – | –
CC1CC2C(=NO)C(C1)C(c1cccc(F)c1)NC2c1cccc(F)c1 (stereo in doubt; 50a) | 64 µg/mL (≈ 180 µM) | 32 µg/mL (≈ 89.8 µM) | 128 µg/mL (≈ 359 µM) | 64 µg/mL (≈ 180 µM) | > 128 µg/mL | 64 µg/mL (≈ 180 µM) | 32 µg/mL (≈ 89.8 µM) | 128 µg/mL (≈ 359 µM) | – | – | – | – | – | – | – | –
CON=C1C2CC(C)CC1C(c1ccccc1F)NC2c1ccccc1F (stereo in doubt; 55a) | – | – | – | – | – | – | – | 4 µg/mL (≈ 10.8 µM) | 32 µg/mL (≈ 86.4 µM) | 2 µg/mL (≈ 5.4 µM) | 8 µg/mL (≈ 21.6 µM) | 16 µg/mL (≈ 43.2 µM) | 16 µg/mL (≈ 43.2 µM) | 8 µg/mL (≈ 21.6 µM) | 2 µg/mL (≈ 5.4 µM) | –
CON=C1C2CC(C)CC1C(c1ccccc1Cl)NC2c1ccccc1Cl (stereo in doubt; 58a) | – | 4 µg/mL (≈ 9.92 µM) | 8 µg/mL (≈ 19.8 µM) | – | – | – | – | – | 16 µg/mL (≈ 39.7 µM) | – | – | 32 µg/mL (≈ 79.3 µM) | 16 µg/mL (≈ 39.7 µM) | 4 µg/mL (≈ 9.92 µM) | 4 µg/mL (≈ 9.92 µM) | 8 µg/mL (≈ 19.8 µM)
CC12CCCC(/C1=N\O)C(c1ccc(Cl)cc1)NC2c1ccc(Cl)cc1 (stereo unspecified) | 64 µg/mL (≈ 164 µM) | 64 µg/mL (≈ 164 µM) | 32 µg/mL (≈ 82.2 µM) | 64 µg/mL (≈ 164 µM) | 32 µg/mL (≈ 82.2 µM) | > 128 µg/mL | 16 µg/mL (≈ 41.1 µM) | > 128 µg/mL | – | – | – | – | – | – | – | –
Cc1ccc(C2NC(c3ccc(C)cc3)C3(C)CCCC2/C3=N\O)cc1 (stereo unspecified) | > 128 µg/mL | 128 µg/mL (≈ 367 µM) | 128 µg/mL (≈ 367 µM) | 64 µg/mL (≈ 184 µM) | 128 µg/mL (≈ 367 µM) | > 128 µg/mL | > 128 µg/mL | 128 µg/mL (≈ 367 µM) | – | – | – | – | – | – | – | –
CON=C1C2CC(C)CC1C(c1ccc(F)cc1)NC2c1ccc(F)cc1 (stereo unspecified) | 64 µg/mL (≈ 173 µM) | 4 µg/mL (≈ 10.8 µM) | 16 µg/mL (≈ 43.2 µM) | 16 µg/mL (≈ 43.2 µM) | 8 µg/mL (≈ 21.6 µM) | 16 µg/mL (≈ 43.2 µM) | 8 µg/mL (≈ 21.6 µM) | 16 µg/mL (≈ 43.2 µM) | – | – | – | – | – | – | – | –
CO/N=C1\C2CCCC1(C)C(c1ccccc1Br)NC2c1ccccc1Br (stereo unspecified) | 32 µg/mL (≈ 65 µM) | 64 µg/mL (≈ 130 µM) | 64 µg/mL (≈ 130 µM) | 32 µg/mL (≈ 65 µM) | 128 µg/mL (≈ 260 µM) | 128 µg/mL (≈ 260 µM) | 64 µg/mL (≈ 130 µM) | 64 µg/mL (≈ 130 µM) | – | – | – | – | – | – | – | –
CC1CC2C(=NO)C(C1)C(c1ccc(Cl)cc1)NC2c1ccc(Cl)cc1 (stereo unspecified) | 64 µg/mL (≈ 164 µM) | 32 µg/mL (≈ 82.2 µM) | 64 µg/mL (≈ 164 µM) | 32 µg/mL (≈ 82.2 µM) | 64 µg/mL (≈ 164 µM) | 32 µg/mL (≈ 82.2 µM) | 16 µg/mL (≈ 41.1 µM) | 32 µg/mL (≈ 82.2 µM) | – | – | – | – | – | – | – | –
CC12CCCC(/C1=N\O)C(c1ccccc1)NC2c1ccccc1 (stereo unspecified) | > 128 µg/mL | 128 µg/mL (≈ 399 µM) | > 128 µg/mL | > 128 µg/mL | > 128 µg/mL | > 128 µg/mL | > 128 µg/mL | > 128 µg/mL | – | – | – | – | – | – | – | –
CC12CCCC(/C1=N\O)C(c1ccccc1Cl)NC2c1ccccc1Cl (stereo unspecified) | 8 µg/mL (≈ 20.5 µM) | 8 µg/mL (≈ 20.5 µM) | 64 µg/mL (≈ 164 µM) | 16 µg/mL (≈ 41.1 µM) | 8 µg/mL (≈ 20.5 µM) | 32 µg/mL (≈ 82.2 µM) | 16 µg/mL (≈ 41.1 µM) | 64 µg/mL (≈ 164 µM) | – | – | – | – | – | – | – | –
CO/N=C1\C2CCCC1(C)C(c1ccc(C)cc1)NC2c1ccc(C)cc1 (stereo unspecified) | > 128 µg/mL | 64 µg/mL (≈ 177 µM) | 128 µg/mL (≈ 353 µM) | 32 µg/mL (≈ 88.3 µM) | 64 µg/mL (≈ 177 µM) | 128 µg/mL (≈ 353 µM) | 64 µg/mL (≈ 177 µM) | 32 µg/mL (≈ 88.3 µM) | – | – | – | – | – | – | – | –
CC12CCCC(/C1=N\O)C(c1ccc(F)cc1)NC2c1ccc(F)cc1 (stereo unspecified) | 32 µg/mL (≈ 89.8 µM) | 16 µg/mL (≈ 44.9 µM) | 16 µg/mL (≈ 44.9 µM) | 64 µg/mL (≈ 180 µM) | 32 µg/mL (≈ 89.8 µM) | 64 µg/mL (≈ 180 µM) | 32 µg/mL (≈ 89.8 µM) | 64 µg/mL (≈ 180 µM) | – | – | – | – | – | – | – | –
CC1CC2C(=NO)C(C1)C(c1ccccc1Cl)NC2c1ccccc1Cl (stereo in doubt; 52a) | 32 µg/mL (≈ 82.2 µM) | 16 µg/mL (≈ 41.1 µM) | – | – | 32 µg/mL (≈ 82.2 µM) | – | 32 µg/mL (≈ 82.2 µM) | 32 µg/mL (≈ 82.2 µM) | – | – | 16 µg/mL (≈ 41.1 µM) | > 128 µg/mL | – | 32 µg/mL (≈ 82.2 µM) | – | –
CC1CC2C(=NO)C(C1)C(c1ccccc1F)NC2c1ccccc1F (stereo in doubt; 49b) | – | – | – | – | – | – | – | – | 32 µg/mL (≈ 89.8 µM) | 32 µg/mL (≈ 89.8 µM) | 16 µg/mL (≈ 44.9 µM) | 4 µg/mL (≈ 11.2 µM) | 16 µg/mL (≈ 44.9 µM) | 128 µg/mL (≈ 359 µM) | 64 µg/mL (≈ 180 µM) | 32 µg/mL (≈ 89.8 µM)
